According to ChEMBL document CHEMBL3046615, “Isolation of nematicidal compounds from Tagetes patula L. yellow flowers: structure-activity relationship studies against cyst nematode Heterodera zeae infective stage larvae” (2011):
Activity calls are given as the source filed them. The calls are words filed in the database; no cut-off is given here.

Columns and labels:
Heterodera zeae [1] = assay: Nematicidal activity against Heterodera zeae infective stage larvae assessed as nematode mortality at 0.25% under light conditions measured 48 hr post dose by stereoscopic microscopy; assay type: functional
How it was run: (§1)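 Freshly hatched H. zeae second-stage juveniles, 100 per Petri plate, three replicates. Samples in MeOH, DMSO or water were tested in glass cavity blocks; petroleum ether samples were dried onto the block and larvae transferred on agar pieces. Percentages are dilutions of 30 mg/mL stocks (extracts/fractions) or 1 mg/mL stocks (pure compounds). Incubated at 28 ± 2 °C in light or dark box; mortality averaged over three replicates.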

Heterodera zeae [2] = assay: Nematicidal activity against Heterodera zeae infective stage larvae assessed as nematode mortality at 0.125% under dark conditions measured 72 hr post dose by stereoscopic microscopy; assay type: functional; how it was run: as §1
Heterodera zeae [3] = assay: Nematicidal activity against Heterodera zeae infective stage larvae assessed as nematode mortality at 0.5% under dark conditions measured 24 hr post dose by stereoscopic microscopy; assay type: functional; how it was run: as §1
Heterodera zeae [4] = assay: Nematicidal activity against Heterodera zeae infective stage larvae assessed as nematode mortality at 0.25% under dark conditions measured 5 to 60 min post dose by stereoscopic microscopy; assay type: functional, organism-based
How it was run: (§2)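 H. zeae freshly hatched second-stage juveniles, 100 per plate, three replicates, at 28 ± 2 °C under light or in a dark box. Dilutions are % of a stock: 30 mg/mL for extracts/fractions, 1 mg/mL for pure compounds. Methanol-, DMSO- or water-soluble samples were tested in glass cavity blocks. Petroleum ether-soluble samples were air-dried in the block and covered with agar pieces bearing cultured larvae. Mortality was followed over 5–60 min; each value is the mean of three experiments.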

Heterodera zeae [5] = assay: Nematicidal activity against Heterodera zeae infective stage larvae assessed as nematode mortality at 0.125% under light conditions measured 24 hr post dose by stereoscopic microscopy; assay type: functional; how it was run: as §1
Heterodera zeae [6] = assay: Nematicidal activity against Heterodera zeae infective stage larvae assessed as nematode mortality at 0.25% under light conditions measured 5 to 60 min post dose by stereoscopic microscopy; assay type: functional, organism-based; how it was run: as §2
Heterodera zeae [7] = assay: Nematicidal activity against Heterodera zeae infective stage larvae assessed as nematode mortality at 0.125% under light conditions measured 5 to 60 min post dose by stereoscopic microscopy; assay type: functional, organism-based; how it was run: as §2
Heterodera zeae [8] = assay: Nematicidal activity against Heterodera zeae infective stage larvae assessed as nematode mortality at 0.25% under light conditions measured 24 hr post dose by stereoscopic microscopy; assay type: functional; how it was run: as §1
Heterodera zeae [9] = assay: Nematicidal activity against Heterodera zeae infective stage larvae assessed as nematode mortality at 1% under light conditions measured 5 to 60 min post dose by stereoscopic microscopy; assay type: functional, organism-based; how it was run: as §2
Heterodera zeae [10] = assay: Nematicidal activity against Heterodera zeae infective stage larvae assessed as nematode mortality at 0.25% under dark conditions measured 72 hr post dose by stereoscopic microscopy; assay type: functional; how it was run: as §1
Heterodera zeae [11] = assay: Nematicidal activity against Heterodera zeae infective stage larvae assessed as nematode mortality at 0.125% under dark conditions measured 5 to 60 min post dose by stereoscopic microscopy; assay type: functional, organism-based; how it was run: as §2
Heterodera zeae [12] = assay: Nematicidal activity against Heterodera zeae infective stage larvae assessed as nematode mortality at 0.25% under light conditions measured 72 hr post dose by stereoscopic microscopy; assay type: functional; how it was run: as §1
Heterodera zeae [13] = assay: Nematicidal activity against Heterodera zeae infective stage larvae assessed as nematode mortality at 0.25% under dark conditions measured 24 hr post dose by stereoscopic microscopy; assay type: functional; how it was run: as §1
Heterodera zeae [14] = assay: Nematicidal activity against Heterodera zeae infective stage larvae assessed as nematode mortality at 0.125% under dark conditions measured 24 hr post dose by stereoscopic microscopy; assay type: functional; how it was run: as §1
Heterodera zeae [15] = assay: Nematicidal activity against Heterodera zeae infective stage larvae assessed as nematode mortality at 5% under light conditions measured 5 to 60 min post dose by stereoscopic microscopy; assay type: functional, organism-based; how it was run: as §2
Heterodera zeae [16] = assay: Nematicidal activity against Heterodera zeae infective stage larvae assessed as nematode mortality at 2% under light conditions measured 5 to 60 min post dose by stereoscopic microscopy; assay type: functional, organism-based; how it was run: as §2
Heterodera zeae [17] = assay: Nematicidal activity against Heterodera zeae infective stage larvae assessed as nematode mortality at 1% under light conditions measured 24 hr post dose by stereoscopic microscopy; assay type: functional; how it was run: as §1
Heterodera zeae [18] = assay: Nematicidal activity against Heterodera zeae infective stage larvae assessed as nematode mortality at 0.5% under light conditions measured 48 hr post dose by stereoscopic microscopy; assay type: functional; how it was run: as §1
Heterodera zeae [19] = assay: Nematicidal activity against Heterodera zeae infective stage larvae assessed as nematode mortality at 1% under light conditions measured 48 hr post dose by stereoscopic microscopy; assay type: functional; how it was run: as §1
Heterodera zeae [20] = assay: Nematicidal activity against Heterodera zeae infective stage larvae assessed as nematode mortality at 0.25% under dark conditions measured 48 hr post dose by stereoscopic microscopy; assay type: functional; how it was run: as §1
Heterodera zeae [21] = assay: Nematicidal activity against Heterodera zeae infective stage larvae assessed as nematode mortality at 0.5% under dark conditions measured 48 hr post dose by stereoscopic microscopy; assay type: functional; how it was run: as §1
Heterodera zeae [22] = assay: Nematicidal activity against Heterodera zeae infective stage larvae assessed as nematode mortality at 0.125% under light conditions measured 72 hr post dose by stereoscopic microscopy; assay type: functional; how it was run: as §1
Heterodera zeae [23] = assay: Nematicidal activity against Heterodera zeae infective stage larvae assessed as nematode mortality at 0.5% under light conditions measured 24 hr post dose by stereoscopic microscopy; assay type: functional; how it was run: as §1
Heterodera zeae [24] = assay: Nematicidal activity against Heterodera zeae infective stage larvae assessed as nematode mortality at 0.5% under dark conditions measured 5 to 60 min post dose by stereoscopic microscopy; assay type: functional, organism-based; how it was run: as §2
Heterodera zeae [25] = assay: Nematicidal activity against Heterodera zeae infective stage larvae assessed as nematode mortality at 1% under dark conditions measured 48 hr post dose by stereoscopic microscopy; assay type: functional; how it was run: as §1
Heterodera zeae [26] = assay: Nematicidal activity against Heterodera zeae infective stage larvae assessed as nematode mortality at 1% under dark conditions measured 24 hr post dose by stereoscopic microscopy; assay type: functional; how it was run: as §1
Heterodera zeae [27] = assay: Nematicidal activity against Heterodera zeae infective stage larvae assessed as nematode mortality at 5% under dark conditions measured 5 to 60 min post dose by stereoscopic microscopy; assay type: functional, organism-based; how it was run: as §2
Heterodera zeae [28] = assay: Nematicidal activity against Heterodera zeae infective stage larvae assessed as nematode mortality at 0.5% under light conditions measured 5 to 60 min post dose by stereoscopic microscopy; assay type: functional, organism-based; how it was run: as §2
Heterodera zeae [29] = assay: Nematicidal activity against Heterodera zeae infective stage larvae assessed as nematode mortality at 0.125% under light conditions measured 48 hr post dose by stereoscopic microscopy; assay type: functional; how it was run: as §1
Heterodera zeae [30] = assay: Nematicidal activity against Heterodera zeae infective stage larvae assessed as nematode mortality at 0.125% under dark conditions measured 48 hr post dose by stereoscopic microscopy; assay type: functional; how it was run: as §1
Heterodera zeae [31] = assay: Nematicidal activity against Heterodera zeae infective stage larvae assessed as nematode mortality at 1% under dark conditions measured 5 to 60 min post dose by stereoscopic microscopy; assay type: functional, organism-based; how it was run: as §2
Heterodera zeae [32] = assay: Nematicidal activity against Heterodera zeae infective stage larvae assessed as nematode mortality at 2% under dark conditions measured 5 to 60 min post dose by stereoscopic microscopy; assay type: functional, organism-based; how it was run: as §2
Heterodera zeae [33] = assay: Nematicidal activity against Heterodera zeae infective stage larvae assessed as nematode mortality at 0.5% under light conditions measured 72 hr post dose by stereoscopic microscopy; assay type: functional; how it was run: as §1
Heterodera zeae [34] = assay: Nematicidal activity against Heterodera zeae infective stage larvae assessed as nematode mortality at 0.5% under dark conditions measured 72 hr post dose by stereoscopic microscopy; assay type: functional; how it was run: as §1

SMILES	mortality (Heterodera zeae [1]) [%]	mortality (Heterodera zeae [2]) [%]	mortality (Heterodera zeae [3]) [%]	Activity (Heterodera zeae [4])	mortality (Heterodera zeae [5]) [%]	Activity (Heterodera zeae [6])	Activity (Heterodera zeae [7])	mortality (Heterodera zeae [8]) [%]	Activity (Heterodera zeae [9])	mortality (Heterodera zeae [10]) [%]	Activity (Heterodera zeae [11])	mortality (Heterodera zeae [12]) [%]	mortality (Heterodera zeae [13]) [%]	mortality (Heterodera zeae [14]) [%]	Activity (Heterodera zeae [15])	Activity (Heterodera zeae [16])	mortality (Heterodera zeae [17]) [%]	mortality (Heterodera zeae [18]) [%]	mortality (Heterodera zeae [20]) [%]	mortality (Heterodera zeae [21]) [%]	also measured
CCCCCCCC/C=C\CCCCCCCC(=O)OC [METHYL OLEATE]	50	10	40	inactive	10	inactive	inactive	10	inactive	10	inactive	100	10	10	inactive	inactive	50	100	10	100	mortality (Heterodera zeae [19]): 100%; mortality (Heterodera zeae [22]): 100%; mortality (Heterodera zeae [23]): 50%; Activity (Heterodera zeae [24]): inactive; mortality (Heterodera zeae [25]): 100%; mortality (Heterodera zeae [26]): 50%; Activity (Heterodera zeae [27]): inactive; Activity (Heterodera zeae [28]): inactive; mortality (Heterodera zeae [29]): 50%; mortality (Heterodera zeae [30]): 10%; Activity (Heterodera zeae [31]): inactive; Activity (Heterodera zeae [32]): inactive
CCCCCCCC/C=C\CCCCCCCC(=O)O [OLEIC ACID]	50	10	40	inactive	10	inactive	inactive	10	inactive	10	inactive	100	10	10	inactive	inactive	50	100	10	100	mortality (Heterodera zeae [19]): 100%; mortality (Heterodera zeae [22]): 100%; mortality (Heterodera zeae [23]): 50%; Activity (Heterodera zeae [24]): inactive; mortality (Heterodera zeae [25]): 100%; mortality (Heterodera zeae [26]): 50%; Activity (Heterodera zeae [27]): inactive; Activity (Heterodera zeae [28]): inactive; mortality (Heterodera zeae [29]): 50%; mortality (Heterodera zeae [30]): 10%; Activity (Heterodera zeae [31]): inactive; Activity (Heterodera zeae [32]): inactive
CCCCCCCCCCCCCCCCCC(=O)O [STEARIC ACID]	70	70	50	inactive	50	inactive	inactive	40	inactive	100	inactive	100	40	40	inactive	inactive	100	70	70	70	mortality (Heterodera zeae [33]): 100%; mortality (Heterodera zeae [34]): 100%; mortality (Heterodera zeae [22]): 70%; mortality (Heterodera zeae [23]): 50%; Activity (Heterodera zeae [24]): inactive; mortality (Heterodera zeae [25]): 100%; mortality (Heterodera zeae [26]): 100%; Activity (Heterodera zeae [27]): inactive; Activity (Heterodera zeae [28]): inactive; mortality (Heterodera zeae [29]): 50%; mortality (Heterodera zeae [30]): 50%; Activity (Heterodera zeae [31]): inactive; Activity (Heterodera zeae [32]): inactive
